Measured values collected from several papers.
Each line is one published result; the experiments were not run side by side.
Oprm1: Mu-type opioid receptor (Oprm1, Rattus norvegicus, UniProt P33535)

SMILES	target	assay	setting	endpoint	result
COc1cc(Cl)c(C(=O)N[C@@H](CN[C@H]2CC[C@@H](N)CC2)Cc2ccc(C#N)cc2)cc1-c1ccc(CN[C@H](C)c2ccc(C)cc2)o1	Serine/threonine-protein kinase Nek11 (NEK11, Homo sapiens, UniProt Q8NG66)	enzyme activity, inhibitor	1 µM	remaining activity	107%
Oc1ccc(C[C@@H]2CN([C@H](Cc3ccc4ccccc4c3)CN3CCC[C@H]3CN3CCNC[C@@H]3Cc3ccc4ccccc4c3)CCN2CCC23CC4CC(CC(C4)C2)C3)cc1	Oprm1	ligand displacement, radioligand	0.5 µM, 1 h, pH 7.5, cell membranes	remaining binding	112%
COc1ncccc1-c1cnn2ccc(N3CCN(C(=O)OC(C)C)CC3)nc12	Casein kinase II subunit alpha (CSNK2A1, Homo sapiens, UniProt P68400)	binding, competition with immobilised ligand	1 µM	remaining binding	79%
OC[C@H]1CNCCN1C[C@@H]1CCCN1C[C@H](CC1CCCCC1)N1CCN(CCc2ccc(Cl)c(Cl)c2)[C@H](Cc2ccc(O)cc2)C1	Oprm1	ligand displacement, radioligand	0.5 µM, 1 h, pH 7.5, cell membranes	remaining binding	105%
CCN(CC)CCCC[C@H](NC(=O)[C@H](CC(C)C)NC(=O)[C@H](C)NC(=O)[C@H](Cc1ccccc1)NC(=O)c1ccc(C(C)(C)C)cc1)C(=O)N[C@@H](CO)C(=O)OC	5-hydroxytryptamine receptor 5A (HTR5A, Homo sapiens, UniProt P47898)	ligand displacement, radioligand	10 µM	remaining binding	93.1%
Cn1cc(-c2cc(F)cc(N3CCn4c(cc5c4CCCC5)C3=O)c2CO)cc(Nc2ccc(N3CCN(C4COC4)CC3)cn2)c1=O	Phosphatidylinositol 4,5-bisphosphate 3-kinase catalytic subunit delta isoform (PIK3CD, Homo sapiens, UniProt O00329)	enzyme activity, inhibitor	0.1 µM	inhibition	-1%
CC[C@@H](C)[C@@H]1CN([C@H](Cc2ccc3ccccc3c2)CN2CCC[C@H]2CN2CCNC[C@@H]2CO)CCN1CCc1ccc(Cl)c(Cl)c1	Oprm1	ligand displacement, radioligand	0.5 µM, 1 h, pH 7.5, cell membranes	remaining binding	98.4%
C#Cc1n[nH]c2c(-c3cn(C(C)c4ccccn4)c(=O)[nH]c3=O)cc(F)cc12 (stereo not shown)	Myosin light chain kinase, smooth muscle (MYLK, Homo sapiens, UniProt Q15746)	enzyme activity, inhibitor	1 µM	inhibition	4%
Cn1cc(-c2cccc(N3CCc4c(sc5c4CC(C)(C)C5)C3=O)c2CO)cc(Nc2ccncn2)c1=O	Phosphatidylinositol 4-kinase alpha (PI4KA, Homo sapiens, UniProt P42356)	enzyme activity, inhibitor	1 µM	inhibition	-5%
Nc1ncc(-c2nc(N3CCOCC3)nc(N3CCOCC3)n2)c(C(F)F)n1	Mast/stem cell growth factor receptor Kit (KIT, Homo sapiens, UniProt P10721, V559D)	binding, competition with immobilised ligand	10 µM	remaining binding	18%
CC[C@@H](C)[C@@H]1CN([C@@H](CC2CCCCC2)CN2CCC[C@H]2CN2CCNC[C@@H]2CO)CCN1CCc1ccc(Cl)c(Cl)c1	Oprm1	ligand displacement, radioligand	0.5 µM, 1 h, pH 7.5, cell membranes	remaining binding	97.8%
Cc1nn(C)cc1-c1nc2c(N3CCN(Cc4ccc(Cl)cc4)CC3)c(Cl)cnc2[nH]1	Mast/stem cell growth factor receptor Kit (KIT, Homo sapiens, UniProt P10721, D816H)	binding, competition with immobilised ligand	1 µM	remaining binding	71%
CC(C)(C)c1nc2c(s1)c1nc(N)ncc1c1ccc(NS(=O)(=O)c3c(F)cccc3F)c(F)c12	Tau-tubulin kinase 1 (TTBK1, Homo sapiens, UniProt Q5TCY1)	enzyme activity, inhibitor, radiometric	1 µM	remaining activity	79%
